Test results taken from BindingDB's records for doi:10.1021/jm9014197 (Wyeth Research, 2009).

Target: T1, Dickkopf-related protein 1 (Homo sapiens, UniProt O94907)
T1 sequence (O94907 whole entry): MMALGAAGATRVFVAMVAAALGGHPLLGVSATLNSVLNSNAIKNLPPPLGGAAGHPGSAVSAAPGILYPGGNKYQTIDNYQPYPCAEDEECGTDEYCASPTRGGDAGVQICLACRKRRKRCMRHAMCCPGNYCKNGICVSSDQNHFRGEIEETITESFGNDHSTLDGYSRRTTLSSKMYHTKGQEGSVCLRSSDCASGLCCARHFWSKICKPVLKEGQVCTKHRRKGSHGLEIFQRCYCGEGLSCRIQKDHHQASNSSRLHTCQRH
Experiment: Inhibition of Dkk1-mediated Wnt/beta-catenin signaling in osteosarcoma cells assessed as potentiation of TCF-luciferase response
Method in brief: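 Cells were transfected with a TCF-luciferase response element plus a renilla standard as the control read-out. Agonism was read as increased luciferase light output relative to DMSO alone. EC50 values are the average of at least two experiments run in triplicate.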

Row | SMILES | EC50 [nM]
1 | Cc1ccc(-c2ccnc(N(C)c3ccc(S(N)(=O)=O)cc3)n2)s1 [4-(methyl(4-(5-methylthiophen-2-yl)pyrimidin-2-yl)amino)benzenesulfonamide] | 9800
2 | CC(=O)NCC1CCN(c2nccc(-c3ccc4ccccc4c3)n2)CC1 [N-((1-(4-(naphthalen-2-yl)pyrimidin-2-yl)piperidin-4-yl)methyl)acetamide] | 1900
3 | NC1CCN(c2nccc(-c3ccc4ccccc4c3)n2)CC1 [1-(4-(naphthalen-2-yl)pyrimidin-2-yl)piperidin-4-amine] | 1000
4 | NCC1CCN(c2nccc(-c3ccc4ccccc4c3)n2)CC1 [(1-(4-(naphthalen-2-yl)pyrimidin-2-yl)piperidin-4-yl)methanamine] | 630
5 | NS(=O)(=O)c1ccc(Nc2nccc(-c3ccc4ccccc4c3)n2)cc1 [4-(4-(naphthalen-2-yl)pyrimidin-2-ylamino)benzenesulfonamide] | 1000
6 | Cc1ccc(-c2ccnc(Nc3ccc(S(N)(=O)=O)cc3)n2)s1 [4-(4-(5-methylthiophen-2-yl)pyrimidin-2-ylamino)benzenesulfonamide] | 7800
